The subject of one test is HCT-116. Briefly: Antiproliferative activity against human HCT116 cells after 72 hrs by SRB assay. In kind it is functional, cell-based. The settings on record: HCT-116, 72 h.
A further test concerns MDA-MB-231. In words: Antiproliferative activity against human MDA-MB-231 cells after 72 hrs by SRB assay. It is filed as functional, cell-based. The settings on record: MDA-MB-231, 72 h. For orientation: The SRB assay estimates cell density from bound dye.
A further test concerns SNU-638. In words: Antiproliferative activity against human SNU638 cells after 72 hrs by SRB assay. It is filed as functional, cell-based. The following applies: SNU-638, 72 h.
Test [1] addresses T1, Phosphatidylinositol 4,5-bisphosphate 3-kinase catalytic subunit alpha isoform (Homo sapiens, UniProt P42336). Briefly: Inhibition of recombinant human PI3K-alpha using PIP2:3PS as substrate preincubated for 15 mins followed by ATP addition measured after 1 hr by ADP-Glo assay. In outline:
(§1)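 Luminescent ADP-production readout (PI3K-Glo Class I kit). Enzymes p110α/p85α, p110β/p85α, p120γ or p110δ/p85α diluted in reaction buffer with lipid substrate, preincubated with serially diluted compound 15 min at room temperature. ADP-Glo reagent 40 min, then detection reagent 40 min. IC50 by normalized nonlinear dose-response fit.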
(In ADP-Glo the light output rises with the ADP produced.)

In test [2] the target is Phosphatidylinositol 4,5-bisphosphate 3-kinase catalytic subunit beta isoform (Homo sapiens, UniProt P42338). In words: Inhibition of recombinant human PI3K-beta using PIP2:3PS as substrate preincubated for 15 mins followed by ATP addition measured after 1 hr by ADP-Glo assay. In outline: as §1
Chain of Phosphatidylinositol 4,5-bisphosphate 3-kinase catalytic subunit beta isoform (P42338 whole entry, canonical isoform): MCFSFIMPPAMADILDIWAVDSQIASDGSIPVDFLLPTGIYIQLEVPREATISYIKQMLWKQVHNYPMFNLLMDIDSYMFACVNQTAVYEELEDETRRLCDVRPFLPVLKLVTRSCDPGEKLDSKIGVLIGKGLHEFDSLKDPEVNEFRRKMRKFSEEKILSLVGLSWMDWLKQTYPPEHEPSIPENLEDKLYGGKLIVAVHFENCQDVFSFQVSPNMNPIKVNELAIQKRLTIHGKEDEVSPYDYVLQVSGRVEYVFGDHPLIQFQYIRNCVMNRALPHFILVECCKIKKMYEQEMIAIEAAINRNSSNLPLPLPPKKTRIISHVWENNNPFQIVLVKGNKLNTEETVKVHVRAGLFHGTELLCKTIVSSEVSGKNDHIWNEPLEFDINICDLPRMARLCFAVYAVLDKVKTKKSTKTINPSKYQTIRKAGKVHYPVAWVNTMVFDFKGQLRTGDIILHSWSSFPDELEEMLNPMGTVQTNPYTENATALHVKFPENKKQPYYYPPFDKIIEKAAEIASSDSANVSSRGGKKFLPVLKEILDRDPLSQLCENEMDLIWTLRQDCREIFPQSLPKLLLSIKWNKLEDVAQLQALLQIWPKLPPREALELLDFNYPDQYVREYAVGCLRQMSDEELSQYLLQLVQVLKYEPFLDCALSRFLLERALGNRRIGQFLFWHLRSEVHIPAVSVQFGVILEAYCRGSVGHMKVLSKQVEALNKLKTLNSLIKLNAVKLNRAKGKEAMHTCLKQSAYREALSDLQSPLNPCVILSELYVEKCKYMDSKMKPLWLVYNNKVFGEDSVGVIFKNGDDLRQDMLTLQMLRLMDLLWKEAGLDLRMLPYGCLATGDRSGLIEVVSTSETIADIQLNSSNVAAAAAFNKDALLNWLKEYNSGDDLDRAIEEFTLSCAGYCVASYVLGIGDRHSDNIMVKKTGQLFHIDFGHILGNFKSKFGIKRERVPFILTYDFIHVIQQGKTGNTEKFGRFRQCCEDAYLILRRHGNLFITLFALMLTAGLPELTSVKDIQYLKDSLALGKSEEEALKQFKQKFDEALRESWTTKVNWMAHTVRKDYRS
The target of test [3] is Phosphatidylinositol 4,5-bisphosphate 3-kinase catalytic subunit gamma isoform (Homo sapiens, UniProt P48736). Briefly: Inhibition of recombinant human PI3K-gamma using PIP2:3PS as substrate preincubated for 15 mins followed by ATP addition measured after 1 hr by ADP-Glo assay. The procedure, abridged:
as §1

The species named for test [4] is Homo sapiens. Briefly: Selectivity ratio of IC50 for recombinant human PI3K-beta to IC50 for recombinant human PI3K-alpha. The procedure, abridged: (§2)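 Ratios derived from isoform IC50 values obtained in the ADP-Glo lipid-kinase assay: each enzyme preincubated 15 min with compound and lipid substrate, reaction started with ATP (250 µM stock), 1 h at room temperature, luminescence read and IC50 fitted by normalized nonlinear regression.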

The species entered for test [5] is Homo sapiens. Briefly: Selectivity ratio of IC50 for recombinant human PI3K-gamma to IC50 for recombinant human PI3K-alpha. The procedure, abridged:
as §2

For the next test, the system named is MRC5. In words: Antiproliferative activity against human MRC5 cells after 72 hrs by SRB assay. The settings on record: MRC5, 72 h. In kind it is cell-based. In outline:
(§3)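 Normal human cells (MRC5, HUVEC) exposed to graded compound concentrations for 72 h at 37 °C, 5% CO2, fixed with 10% TCA and stained by SRB. IC50 obtained by non-linear regression of percent growth against concentration.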

Another test deals with HUVEC. Briefly: Antiproliferative activity against HUVEC after 72 hrs by SRB assay. In kind it is cell-based. The following applies: Homo sapiens. The procedure, abridged: as §3
The target in test [6] is T2, Phosphatidylinositol 4,5-bisphosphate 3-kinase catalytic subunit delta isoform (Homo sapiens, UniProt O00329).
T2 sequence (O00329 whole entry): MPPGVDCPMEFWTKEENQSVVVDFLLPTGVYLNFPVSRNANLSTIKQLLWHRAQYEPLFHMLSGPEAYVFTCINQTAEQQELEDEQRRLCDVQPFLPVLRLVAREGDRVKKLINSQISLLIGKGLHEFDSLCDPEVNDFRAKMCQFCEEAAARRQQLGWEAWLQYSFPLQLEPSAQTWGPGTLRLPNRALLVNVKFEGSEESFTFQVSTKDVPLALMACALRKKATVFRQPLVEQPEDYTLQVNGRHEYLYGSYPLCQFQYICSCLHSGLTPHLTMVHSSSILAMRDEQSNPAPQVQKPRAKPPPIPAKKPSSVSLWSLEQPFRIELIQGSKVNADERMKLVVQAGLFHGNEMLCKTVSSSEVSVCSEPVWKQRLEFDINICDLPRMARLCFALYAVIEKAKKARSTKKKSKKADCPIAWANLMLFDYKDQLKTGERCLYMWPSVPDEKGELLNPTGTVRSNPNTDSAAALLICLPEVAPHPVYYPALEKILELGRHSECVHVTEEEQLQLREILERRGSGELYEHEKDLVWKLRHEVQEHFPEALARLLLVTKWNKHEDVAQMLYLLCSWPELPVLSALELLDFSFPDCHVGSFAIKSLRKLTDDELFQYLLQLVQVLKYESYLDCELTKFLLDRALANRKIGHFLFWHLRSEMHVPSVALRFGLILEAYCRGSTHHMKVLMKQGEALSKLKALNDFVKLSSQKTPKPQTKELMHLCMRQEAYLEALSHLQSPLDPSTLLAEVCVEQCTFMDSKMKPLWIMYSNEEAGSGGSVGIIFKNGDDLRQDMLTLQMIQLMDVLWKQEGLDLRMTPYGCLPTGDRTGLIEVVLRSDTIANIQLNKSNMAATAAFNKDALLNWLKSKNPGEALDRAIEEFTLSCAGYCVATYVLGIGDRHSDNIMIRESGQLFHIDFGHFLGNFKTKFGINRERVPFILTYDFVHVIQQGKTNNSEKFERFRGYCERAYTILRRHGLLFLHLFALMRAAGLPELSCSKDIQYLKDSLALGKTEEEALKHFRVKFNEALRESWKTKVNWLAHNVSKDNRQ
In words: Inhibition of recombinant human PI3K-delta using PIP2:3PS as substrate preincubated for 15 mins followed by ATP addition measured after 1 hr by ADP-Glo assay. In outline:
as §1

The species named for test [7] is Homo sapiens. Briefly: Selectivity ratio of IC50 for recombinant human PI3K-delta to IC50 for recombinant human PI3K-alpha. In outline: as §2
The target of test [8] is T1, Phosphatidylinositol 4,5-bisphosphate 3-kinase catalytic subunit alpha isoform. Briefly: Inhibition of PI3K-alpha in human HCT116 cells assessed as reduction in Akt phosphorylation at Thr-308 residue by Western blot analysis. In kind it is cell-based. In outline: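 Equal protein amounts separated by 10% SDS-PAGE, transferred to PVDF, probed with the indicated antibodies; β-actin as internal control.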

T1 sequence (P42336 whole entry, canonical isoform): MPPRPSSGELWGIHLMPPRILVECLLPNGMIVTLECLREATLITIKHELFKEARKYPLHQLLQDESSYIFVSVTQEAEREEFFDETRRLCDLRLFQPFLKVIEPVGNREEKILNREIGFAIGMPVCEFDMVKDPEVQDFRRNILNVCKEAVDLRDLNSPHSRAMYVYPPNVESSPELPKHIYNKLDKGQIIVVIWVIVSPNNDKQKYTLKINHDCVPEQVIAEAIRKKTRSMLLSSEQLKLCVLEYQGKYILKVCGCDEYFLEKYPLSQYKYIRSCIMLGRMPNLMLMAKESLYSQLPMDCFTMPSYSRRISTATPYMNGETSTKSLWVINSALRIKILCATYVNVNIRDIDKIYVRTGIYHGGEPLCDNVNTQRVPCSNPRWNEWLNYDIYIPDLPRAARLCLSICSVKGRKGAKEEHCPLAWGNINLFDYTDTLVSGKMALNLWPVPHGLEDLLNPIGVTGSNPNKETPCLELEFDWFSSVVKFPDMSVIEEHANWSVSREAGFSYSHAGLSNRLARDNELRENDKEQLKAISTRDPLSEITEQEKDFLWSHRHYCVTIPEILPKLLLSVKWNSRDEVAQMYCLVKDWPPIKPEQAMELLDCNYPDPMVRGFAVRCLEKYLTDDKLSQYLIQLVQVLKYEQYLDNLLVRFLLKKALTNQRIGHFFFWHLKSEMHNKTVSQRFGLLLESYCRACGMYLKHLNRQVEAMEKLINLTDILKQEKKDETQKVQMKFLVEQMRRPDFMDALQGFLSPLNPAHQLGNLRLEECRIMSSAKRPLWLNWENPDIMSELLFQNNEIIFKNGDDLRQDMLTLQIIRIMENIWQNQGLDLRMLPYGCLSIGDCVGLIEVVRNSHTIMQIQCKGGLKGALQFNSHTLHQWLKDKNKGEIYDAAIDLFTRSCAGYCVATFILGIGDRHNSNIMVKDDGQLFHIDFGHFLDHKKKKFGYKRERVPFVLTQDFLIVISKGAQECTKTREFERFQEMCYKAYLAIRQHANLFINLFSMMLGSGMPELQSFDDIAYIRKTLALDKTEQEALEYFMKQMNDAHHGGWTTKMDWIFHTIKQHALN
Chain of Phosphatidylinositol 4,5-bisphosphate 3-kinase catalytic subunit gamma isoform (P48736 whole entry, canonical isoform): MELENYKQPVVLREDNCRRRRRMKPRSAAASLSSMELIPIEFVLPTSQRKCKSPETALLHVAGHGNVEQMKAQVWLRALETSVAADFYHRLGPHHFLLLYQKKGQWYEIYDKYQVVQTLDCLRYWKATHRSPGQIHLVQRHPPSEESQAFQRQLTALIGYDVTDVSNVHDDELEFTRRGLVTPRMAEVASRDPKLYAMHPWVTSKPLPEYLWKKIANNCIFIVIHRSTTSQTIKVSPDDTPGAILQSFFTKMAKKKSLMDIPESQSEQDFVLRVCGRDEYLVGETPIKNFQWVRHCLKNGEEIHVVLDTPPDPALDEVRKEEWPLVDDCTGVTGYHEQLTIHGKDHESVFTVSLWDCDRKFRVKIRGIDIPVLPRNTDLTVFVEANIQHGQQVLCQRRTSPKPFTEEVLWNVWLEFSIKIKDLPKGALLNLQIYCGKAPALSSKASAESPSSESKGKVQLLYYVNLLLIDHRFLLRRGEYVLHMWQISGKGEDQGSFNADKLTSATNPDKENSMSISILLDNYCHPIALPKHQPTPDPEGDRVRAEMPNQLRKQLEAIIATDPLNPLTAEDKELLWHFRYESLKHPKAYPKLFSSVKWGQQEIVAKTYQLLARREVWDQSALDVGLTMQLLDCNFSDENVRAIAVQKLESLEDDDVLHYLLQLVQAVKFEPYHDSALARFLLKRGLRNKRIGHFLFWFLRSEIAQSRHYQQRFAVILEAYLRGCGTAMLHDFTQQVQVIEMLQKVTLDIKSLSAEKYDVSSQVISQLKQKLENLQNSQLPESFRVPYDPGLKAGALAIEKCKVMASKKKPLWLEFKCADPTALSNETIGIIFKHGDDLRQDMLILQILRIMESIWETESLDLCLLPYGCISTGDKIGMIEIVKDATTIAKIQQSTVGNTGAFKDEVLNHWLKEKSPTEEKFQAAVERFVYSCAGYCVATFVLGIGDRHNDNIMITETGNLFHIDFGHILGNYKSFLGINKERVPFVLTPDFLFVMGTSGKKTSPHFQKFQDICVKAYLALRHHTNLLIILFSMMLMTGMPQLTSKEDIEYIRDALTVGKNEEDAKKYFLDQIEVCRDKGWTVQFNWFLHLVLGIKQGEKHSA

A word on the IC50: it is the midpoint of a concentration-inhibition curve. In the case of `CCCCS(=O)(=O)Nc1cc(-c2ccc3c(c2)N(CCN2CCOCC2)C(=O)CO3)cnc1OC`, the IC50 in the test with HCT-116 was found to be 15.8 µM; in the test with MDA-MB-231, 19.5 µM; in the test with SNU-638, 20.4 µM.

Turning to `CCOC(=O)CN1CCN(C2=Nc3cc(-c4cnc(OC)c(NS(=O)(=O)c5ccc(F)cc5F)c4)ccc3OC2)CC1`, the values for the IC50 with HCT-116, in the test on MDA-MB-231 and in the test on SNU-638 were 14.5 µM, 17.2 µM and 21.4 µM, respectively.

Turning to `Cn1c(=O)n(-c2ccc(C(C)(C)C#N)cc2)c2c3cc(-c4cnc5ccccc5c4)ccc3ncc21` [DACTOLISIB], the IC50 in the test on MDA-MB-231 amounted to 0.56 µM.

Turning to `CCCCS(=O)(=O)Nc1cc(-c2ccc3c(c2)N(CCCn2cccn2)C(=O)CO3)cnc1OC`, the values for the IC50 in the test with HCT-116, in the test with MDA-MB-231 and with SNU-638 were 33.6 µM, 37.9 µM and 36.2 µM, respectively.

Take `CCCCS(=O)(=O)Nc1cc(-c2ccc3c(c2)N(CCCn2ccnc2)C(=O)CO3)cnc1OC`: the half-inhibitory concentration (IC50) was found to be 32.9 µM in the test on HCT-116, 40.4 µM with MDA-MB-231 and 32.7 µM with SNU-638.

Take `CCCCS(=O)(=O)Nc1cc(-c2ccc3c(c2)N(Cc2ccncc2)C(=O)CO3)cnc1OC`: the figures for the IC50 in the test on HCT-116, in the test on MDA-MB-231 and with SNU-638 were 41.4 µM, 37.9 µM and 46.5 µM, respectively.

Take `CCCCS(=O)(=O)Nc1cc(-c2ccc3c(c2)N(CCCN(C)C)C(=O)CO3)cnc1OC`: the IC50 in the test with HCT-116 came to 8.43 µM; in the test with MDA-MB-231, 9.35 µM; in the test on SNU-638, 8.97 µM.

Turning to `COc1ncc(-c2ccc3c(c2)N=C(N2CCN(CCCO)CC2)CO3)cc1NS(=O)(=O)c1ccc(F)cc1F`, the 50% inhibitory concentration (IC50) with HCT-116 worked out at 3.26 µM; with MDA-MB-231, 4.78 µM; in the test with SNU-638 it was 4.97 µM.

For `CCCCS(=O)(=O)Nc1cc(-c2ccc3c(c2)N(CCCN2CCOCC2)C(=O)CO3)cnc1OC`, the IC50 with HCT-116 was 4.62 µM; with MDA-MB-231, 4.23 µM; with SNU-638, 5.01 µM.

For the molecule `COc1ncc(-c2ccc3c(c2)N(CCC(=O)N2CCOCC2)C(=O)CO3)cc1NS(=O)(=O)c1ccc(F)cc1F`, the IC50 with HCT-116 was determined as 3.18 µM; with MDA-MB-231 it was 3.26 µM; with SNU-638, 5.77 µM.

For the molecule `COc1ncc(-c2ccc3c(c2)N(Cc2ccncc2)C(=O)CO3)cc1NS(=O)(=O)c1ccc(F)cc1F`, the IC50 with HCT-116 was 2.22 µM; in the test with MDA-MB-231 it was 5.49 µM; in the test with SNU-638, 6.96 µM.

Turning to `CCCCS(=O)(=O)Nc1cc(-c2ccc3c(c2)N(CCC(=O)N2CCOCC2)C(=O)CO3)cnc1OC`, the IC50 in the test on HCT-116 was 23.5 µM; with MDA-MB-231 it was 43.8 µM; in the test with SNU-638, 41.9 µM.

`COc1ncc(-c2ccc3c(c2)N=C(N2CCN(CCO)CC2)CO3)cc1NS(=O)(=O)c1ccc(F)cc1F`: the results for the IC50 in the test on HCT-116, with MDA-MB-231 and in the test on SNU-638 were 6.18 µM, 8.26 µM and 7.39 µM, respectively.

With `COc1ncc(-c2ccc3c(c2)N(CCCn2ccccc2=O)C(=O)CO3)cc1NS(=O)(=O)c1ccc(F)cc1F`, the IC50 in the test on HCT-116 turned out to be 4.23 µM; with MDA-MB-231, 12.4 µM; in the test with SNU-638, 6.76 µM.

Regarding `CCCCS(=O)(=O)Nc1cc(-c2ccc3c(c2)N(CCCn2ccccc2=O)C(=O)CO3)cnc1OC`, the figures for the IC50 in the test on HCT-116, with MDA-MB-231 and in the test with SNU-638 were 42.6 µM, 47.9 µM and 44.3 µM, respectively.

For `COc1ncc(-c2ccc3c(c2)N(Cc2ccc(F)cc2)C(=O)CO3)cc1NS(=O)(=O)c1ccc(F)cc1F`, the IC50 was found to be 1.24 µM in the test with HCT-116, 4.98 µM with MDA-MB-231 and 7.84 µM with SNU-638.

In the case of `COc1ncc(-c2ccc3c(c2)N(CCN2CCOCC2)C(=O)CO3)cc1NS(=O)(=O)c1ccc(F)cc1F`, the IC50 was 2.4 µM with HCT-116, 1.82 µM with MDA-MB-231 and 2.38 µM with SNU-638.

As for `COC(=O)CCN1CCN(C2=Nc3cc(-c4cnc(OC)c(NS(=O)(=O)c5ccc(F)cc5F)c4)ccc3OC2)CC1`, the IC50 was determined as 18.6 µM with HCT-116, 22.8 µM with MDA-MB-231 and 24.9 µM in the test with SNU-638.

As to `CCCCS(=O)(=O)Nc1cc(-c2ccc3c(c2)N(CCCN(CC)CC)C(=O)CO3)cnc1OC`, the IC50 is 14.6 µM in the test with HCT-116, 13.8 µM with MDA-MB-231 and 17.6 µM in the test with SNU-638.

Take `COc1ncc(-c2ccc3c(c2)N(CCCN2CCOCC2)C(=O)CO3)cc1NS(=O)(=O)c1ccc(F)cc1F`: the IC50 in [1] worked out at 0.0267 µM; in test [2], 0.382 µM; in [3], 0.185 µM; with HCT-116 it was 0.58 µM; in the test with MDA-MB-231, 0.49 µM; in the test on SNU-638, 0.52 µM. Also, the values for the IC50 (with MRC5; with HUVEC; in test [6]) were 32.8 µM, 15.6 µM and 0.425 µM, respectively. Besides, the Ratio IC50 was 14.3 in the test listed under Homo sapiens [4], 7 in the test listed under Homo sapiens [5] and 15.9 in the test filed under Homo sapiens [7]. In addition, in [8], the inhibition result is “Dose-dependent effect”.

These data come from ChEMBL document CHEMBL4229415, “Design, synthesis and biological evaluation of novel series of 2H-benzo[b][1,4]oxazin-3(4H)-one and 2H-benzo[b][1,4]oxazine scaffold derivatives as PI3Kα inhibitors” (Bioorg Med Chem, 2018).
